# This sample holds only a part of the variants without activity.
# B1: tRNA (parent)
# chain: GUUCCGUUGGCGUAAUGGUAACGCGUCUCCCUCCUAAGGAGAAGACUGCGGGUUCGAGUCCCGUACGGAACG
# Variants of: B1
# Test: yeast fitness relative to wild type (ratio to wild type); higher = fitter; tRNA-Arg(CCU), competitive growth, 37 C, YPD
# In short: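 Genotype frequency changes were the basis for Darwinian fitness relative to wild type. The frequencies came from 100-nucleotide paired-end sequencing of gene amplicons from the start population and each end population of pooled yeast strains with tRNA-Arg(CCU) gene variants at the native locus. Competition ran in YPD at 37°C for 24 hours in six replicates, genotypes needed ≥ 100 starting reads, and estimates < 0.5 were set to 0.5.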
row,Variant,yeast fitness
1,GUUCCGUUCGCGUAAUGGUAACGUGUCUCGCUCCUAAGGAGAAGACUGCGAGUUCGAGUUCCGUACAGAACG,0.543
2,GUUCCGUUCGCGUAAUGGUAAGGCGUCUCCCUCCUAAGGAGAAGACUGCGGGUUCGAGUCCAGUACGGAACG,≤ 0.5
3,GUUCCGUUCGCGUAAUGGUAACGCGUUUCCCUCCUAAGGAGUAGACUGCGGGUUGGAGUCCCGUACGGAACG,≤ 0.5
4,GUUCCGUUCGGGUAAUGGUAACGUGUCUCCUUCCUAAGGAGAAGACUGCGGGUUCGAGGCCCGUACGGACCG,≤ 0.5
5,GUUCCGUUCGCGUAAUGGUAACGCGUUUCCCUGCUAAGGAGAAGACUGCGGGUUCGAGUCCCGUACGGAACG,≤ 0.5
6,GUUCCGUUCGCGUAAUGGUAACGCGUCUCUCUCCUAAGGAGAAGACUGCGGGUUCGAGUCCCGUACGGUACG,≤ 0.5
7,GUUCCGUUCGGCUAAUGGUAACGCGUCCCCCUCCUAAGGAGAAGACUGCGGGUUCGAGUCUCGUACGGAACG,0.747
8,GUUCCGUUCGCGUAAUGGUAACGCGUCUACCGCCUAAGGAGAAGACUGCGGGUUCGAGUCCCGUAUGGAACG,≤ 0.5
9,GUUCCGUUCGCGUAAUGGUAACGCGUCUCCCUCCUAAGGAGUAGACUGCGGGUUCGAGUCCGGUACGGAACG,≤ 0.5
10,GUUCCGUUCGGGUAAUGGUAACGUGUCUCCUUCCUAAGGAGAAGACUGCGGGUUCGAGACCCGUACGGACCG,0.563
11,GUUCCGUUCGCGUAAUGGUAACGCGUCUCUCUCCUAGGGAGAAGACUGCGGGUUGGAGUCCCGUACGGAACG,≤ 0.5
12,GUUCCGUUCGCGUAAUGGUAACGCGUUUCCCUGCUAGGGAGAAGACUGCGGGUUCGAGUCCCGUAUGGAACG,≤ 0.5
13,GUUCCGUUCGCGUAAUGGUAACGCGUUUCCCUCCUAAGGAGAAGACUGCGGGUUCGAGUCCCGUACGGAACG,0.621
14,GUUCCGUUCGCGUAAUGGUAACGCGUCUCGCUCCUUAGGAGAAGAAUGCGGGUUCGAGUCCCGUACGGAACG,0.532
15,GUUCCGUUCGUGUAAUGGUAACGCGUCUCCCUCCUCAGGAGAAGACUGCGGGUUCGAGUCCCGUACGGAACG,≤ 0.5
16,GUUCCGUUCGCGUAAUGGUAACGCGUCUCCCUCCUCAGGAGAAGACUGGGGGUUCGAGUCCCGUGCGGAACG,0.681
17,GUUCCGUUCGCGUAAUGGUAACGCGUCUCACUCCUAAGGAGAAGAAUCCGGGUUCGAGUCCCGUACGGACCG,≤ 0.5
18,GUUCCGUUCGCGUAAUGGUAACGCGUCUCCCUCCUAAGGAGAAGACUGCGGGUUCGGGACCCGUACGGAACG,≤ 0.5
19,GUUCCGUUCGCGUAAUGGUAACGCGUCUCCCUCCUAAGGUGAAGACUGCGGGUUCGAGUCCCGUAUGGAACG,0.622

row,Variant,yeast fitness
1,GUUCCGUUCGCGUAAUGGUAACGCGUCUCUCUCCUAAGGAGAAGGCUGCGGGUUCGAGUCCCGUACGGAACG,≤ 0.5
2,GUUCCGUUCGCGUAAUGGUAACGCGUCUCCCUCCUAGGGAGAAGACUGCGGGUUCGAGUCCCGUACGAAACG,≤ 0.5
3,GUUCCGUUCGCGUAAUGGUAACGCGUAGCCCUCCUAAGGAGAAGACUGCGGGUUCGAGUCCCGUACGGAACG,≤ 0.5
4,GUUCCGUUCGCGUAAUGGUAACGCGUGUGCCUCCUCAGGAGAAGACUGCGGGUUCGAGUCACGUACGGAACG,≤ 0.5
5,GUUCCGUUCGCGUAAUGGUAACGCGUCUCCCUCCUAAGGAGAAGACUGCGGGUUCGAGUCCCGUACGGAGCG,0.615
6,GUUCCGUUCGUGUAAUGGUAACGCGUCUCCAUCCUAAGGCGAUGACUGCGGGUUCGAGUCCCGUGGGGAACG,≤ 0.5
7,GUUCCGUUCGCGUAAUGGUAACGUGGCUCCCUCCUAAGGAGAAGACUGCGGGUUCGAGUCCCGUACGUAACG,≤ 0.5
8,GUUCCGUUCGCGUAAUGGUAACGGGUCUCUCUCCUAAGGAGAAGACUGCGGGUUCGAGUCCCGUACGGAACG,≤ 0.5
9,GUUCCGUUCGCGUAAUGGUAACGCGUCUCCCUCCUAAGGAGAAGACUGCGGGUUCGCGUCCCGUACGGAACG,0.56
10,GUUCCGUUCGCGUAAUGGUAACGUGGCUCCCUCCUAAGGAGAAGACUGCGGGUUCGAGUCCCGUACGGAACG,0.51
11,GUUCCGUUCGCGUAAUGGUAACGCGUCUCCCUCCUAGGGAGAAGACUGCGGGUUCGAGUCCUGUACGGAACG,≤ 0.5
12,GUUCCGUUCGCGUAAUGGUAACGUGGCUCCCUCCUAAGGAGAAGACUGCGGGUUCGAGUCGCGUACGGAACG,0.504
13,GUUCCGUUCGCGUAAUGGUAACGAGUCUCCCUCCUAAGGAGAAGACUGCGGGUUCGAGUCCGGUACGGAACG,≤ 0.5
14,GUUCCGUUCGCGUAAUGGUAACGCGUCUCCCUCCUAAGGAGGAGACUGCGGGUUCGAGUCCGGUACGGGACG,≤ 0.5
15,GUUCCGUUCGCGUAAUGGUAACGCGUCUCCCUCCUAUGGAGAAGACUGCGGAUUCGAGUCCCGUACGGAACG,≤ 0.5
16,GUUCCGUUCGCGUAAUGGUAACGCGUCUCUCUCCUAAGGAGAAGACUCCGGGUUCGAGUCCCGUACGGAACG,≤ 0.5
17,GUUCCGUUCGCGUAAUGGUAACGCGUCUCUCUCCUAAGGAGAAGACUGCGGGCUCGAGUCCCGUACGGAACG,≤ 0.5
18,GUUCCGUUCGCGUAAUGGUAACGCGUCUCGCUCCUAAGGAGAAGAUUGCGGGUUCGAGUCCCGUACGGAACG,0.564
